Experimental data published in ChEMBL document CHEMBL4811241, “Revisiting Pyrazolo[3,4-d]pyrimidine Nucleosides as Anti-Trypanosoma cruzi and Antileishmanial Agents” (J Med Chem, 2021).
Activity calls are given as the source filed them. No cut-off for these calls is given here.

How the values were obtained:
[1] = Toxicity in Swiss webster mouse infected with Trypanosoma cruzi Y trypomastigotes assessed as animal survival at 100 mg/kg, po qd for 5 days treatment started at 6 days post-infection and measured at 34 days post-infection; format: organism-based; details: in vivo, time 29 day
Summary of the method: (§1)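 Male Swiss Webster mice (18−20 g, 4−5 weeks) were infected i.p. with 10⁴ Y-strain bloodstream trypomastigotes from a donor mouse. Only mice with detectable parasitemia were treated, in groups of six. Oral gavage was given on days 6–10 post-infection, b.i.d. or q.d. as listed, in 10% Tween 80 vehicle, freshly prepared. Infected vehicle controls were included. Mortality was checked daily to 34 dpi as cumulative percentage.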

Trypanosoma cruzi [2] = test: Antitrypanosomal activity against Trypanosoma cruzi strain Y bloodstream trypomastigotes infected in Swiss Webster mouse assessed as reduction in parasitemia at 100 mg/kg, po qd for 5 days treatment started at 6 days post-infection and measured at 8 days post-infection by light microscopic analysis; format: functional, organism-based; details: time 2.0 day
Summary of the method: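 Male Swiss Webster mice, 18–20 g, six per group; only mice with detectable parasitemia treated. Oral gavage for 5 consecutive days (6–10 dpi); test compound given b.i.d. in 10% Tween 80, benznidazole once daily, formulations freshly prepared. Parasitemia counted by light microscopy in 5 μL blood; mortality checked daily to 34 dpi.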

[3] = Toxicity in Swiss webster mouse infected with Trypanosoma cruzi Y trypomastigotes assessed as animal survival at 10 mg/kg, po qd for 5 days treatment started at 6 days post-infection and measured at 34 days post-infection; format: organism-based; details: in vivo, 696 h, time 29 day; summary of the method: as §1
Trypanosoma cruzi [4] = test: Antitrypanosomal activity against nifurtimox-sensitive Trypanosoma cruzi Tulahuen CL2 infected in Swiss mouse peritoneal macrophages assessed as inhibition of parasite growth measured after 7 days by spectrophotometric analysis; format: functional, organism-based; details: Tulahuen CL2, Peritoneal macrophage, 168 h

SMILES: O=C(Cn1ccnc1[N+](=O)[O-])NCc1ccccc1 [BENZNIDAZOLE]
- survival at 696 h [1]: 100%
- Activity (Trypanosoma cruzi [2]): Active
- Activity [3]: Non-Toxic
- IC50 (Trypanosoma cruzi [4]): 1960 nM
